Consider five compounds from paper PMC3081976 (Bioorganic & medicinal chemistry letters, 2010).

Usually half-life stands for the time in which the quantity being followed falls by half. High values mean slow loss, low ones fast loss. By clearance is commonly meant the volume of plasma or blood freed of the substance per unit of time. A higher clearance goes with a high capacity for elimination.

The nature of the data set: Rat pharmacokinetics. It counts as in vivo, Sprague-Dawley rats. To be noted: Sprague-Dawley, plasma; for clearance: iv, 1 mg/kg. The gist of the method:
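Sprague-Dawley rats (n = 3) received the test compound intravenously at 1 mg/kg; a separate oral gavage arm used 2 mg/kg. Blood was sampled at 5, 15, 30 min and 1, 2, 4, 6, 8 h into EDTA tubes and centrifuged to plasma. Plasma proteins were precipitated with acetonitrile and drug was quantified by LC-MS/MS. CL and t1/2 came from noncompartmental analysis.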

Compound `Cn1ccc(-c2cc(Nc3ccc(-n4cnc(-c5ccccn5)n4)cc3)ncc2F)n1` [Compound 21] gave a half-life of 3.4 h and a clearance of 4 mL/min/kg.
Compound `Cc1ccc(-c2ncn(-c3ccc(Nc4cc(-c5ccn(C)n5)c(F)cn4)cc3)n2)cn1` [Compound 20] showed a half-life of 2.3 h and a clearance of 4.2 mL/min/kg.
For `Cn1ccc(-c2cc(Nc3ccc(-n4cnc(N5CCOCC5)n4)cc3)ncc2Cl)n1` [Compound 16] the same measures were 6.5 h and 0.9 mL/min/kg.
For `Cc1nc(C)n(-c2ccc(Nc3cc(-c4ccn(C)n4)c(Cl)cn3)cc2)n1` [Compound 15] the same measures were 1.3 h and 9 mL/min/kg.
As for `Cc1nc(C)n(-c2ccc(Nc3cc(-c4nn(C)cc4-c4ccc(F)cc4)ccn3)cc2)n1` [Compound 37], the half-life is 1.5 h and the clearance stood at 6.4 mL/min/kg.
